Results reported in ChEMBL document CHEMBL4020761, “Exploration of pyrrole derivatives to find an effective potassium-competitive acid blocker with moderately long-lasting suppression of gastric acid secretion” (Bioorg Med Chem, 2017).
Activity calls are given as the source filed them. No cut-off for these calls is given here.

What was measured:
[1] = molecular target: hERG (KCNH2) (Homo sapiens, UniProt Q12809); experiment: Inhibition of human ERG expressed in HEK cells at 10 uM at -75 mV holding potential by Whole-cell voltage clamp assay relative to control; assay type: cell-based; conditions: HEK cells expressing human ERG
[2] = Plasma concentration in Sprague-Dawley rat at 0.2 mg/kg, iv administered as cassette dose after 1 hr by LC-MS/MS analysis; assay type: ADME, organism-based
How it was run: (§1)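 Fasted male Sprague-Dawley rats given compounds iv by cassette dosing at 0.2 mg/kg (as free base). Plasma and stomach sampled at 10 min, 1, 4 and 24 h. Plasma and 20% stomach homogenate in saline deproteinized with acetonitrile containing internal standard, then LC/MS/MS. AUC calculated for plasma and stomach. Values are averages of three rats.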

[3] = Inhibition of CYP450 (unknown origin); assay type: ADME; conditions: human
[4] = test system: Rattus norvegicus; experiment: Inhibition of histamine-induced acid secretion in Jcl:Sprague-Dawley rat assessed as pH of gastric perfusate at 1 mg/kg, iv pretreated for 3 mins after pylorus ligation followed by histamine.2HCl treatment measured after 3 hrs by glass electrode method (reference value: 2); assay type: functional
[5] = Plasma concentration in Sprague-Dawley rat at 0.2 mg/kg, iv administered as cassette dose after 10 mins by LC-MS/MS analysis; assay type: ADME, organism-based; how it was run: as §1
[6] = test system: Stomach; experiment: AUC in Sprague-Dawley rat stomach at 0.2 mg/kg, iv administered as cassette dose by LC-MS/MS analysis; assay type: ADME, organism-based; conditions: in vivo; how it was run: as §1
[7] = molecular target: CYP3A4 (Homo sapiens, UniProt P08684); experiment: Inhibition of CYP3A4 (unknown origin) expressed in insect cells at 10 uM using testosterone as substrate after 15 mins by HPLC analysis relative to control; assay type: ADME; conditions: recombinant CYP3A4 expressed in insect cells, probe testosterone
How it was run: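 Testosterone substrate at 100 μmol/L with 10 nmol/L insect-cell-expressed CYP3A4 and 10 μmol/L test compound, incubated 15 min at 37 °C. 6β-hydroxytestosterone quantified by HPLC with UV detection.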

[8] = test system: Rattus norvegicus; experiment: Inhibition of histamine-induced acid secretion in Jcl:Sprague-Dawley rat gastric at 1 mg/kg, iv pretreated for 3 mins after pylorus ligation followed by histamine.2HCl treatment measured after 3 hrs by titration method relative to control; assay type: functional
How it was run: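 Anesthetized rats dosed iv at 1 mg/kg. Total acid output over 3 h after histamine injection compared with vehicle-treated rats.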

[9] = Drug uptake in Sprague-Dawley rat stomach at 0.2 mg/kg, iv administered as cassette dose after 24 hrs by LC-MS/MS analysis; assay type: ADME, organism-based; conditions: read-out: Drug uptake; how it was run: as §1
[10] = Cytotoxicity against human HepG2 cells assessed as cellular ATP level at 100 uM after 1 day by ATPLite assay relative to control; assay type: cell-based; conditions: read-out: Activity
[11] = Dissociation constant, pKa of the compound; assay type: physicochemical
How it was run: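 pH-metric titration across pH 2–12 with an Ag/AgCl pH electrode.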

[12] = Lipophilicity, log D of the compound at pH 7.4 by HPLC analysis; assay type: physicochemical; conditions: buffer
How it was run: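 At pH 7.4, log D derived from HPLC retention time relative to standard compounds.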

[13] = test system: Rattus norvegicus; experiment: Inhibition of histamine-induced acid secretion in Jcl:Sprague-Dawley rat assessed as increase in pH of gastric perfusate at 1 mg/kg, iv pretreated for 3 mins after pylorus ligation followed by histamine.2HCl treatment measured after 180 to 300 mins by glass electrode method; assay type: functional, organism-based
[14] = Stability of the compound under acidic condition; assay type: physicochemical
[15] = Drug uptake in Sprague-Dawley rat stomach at 0.2 mg/kg, iv administered as cassette dose after 4 hrs by LC-MS/MS analysis; assay type: ADME, organism-based; conditions: read-out: Drug uptake; how it was run: as §1
[16] = Inhibition of H+/K+-ATPase in porcine stomach gastric mucosal microsomes assessed as reduction in inorganic phosphate production using ATP as substrate preincubated for 30 mins followed by ATP addition in presence of KCl at pH 6.5 by malachite green reagent based colorimetric assay; design: species or system Sus scrofa
[17] = test system: Canis familiaris; experiment: Inhibition of histamine-induced acid secretion in dog heidenhain pouch at 1 mg/kg, po treated 1 day after and 1 to 48 hrs before histamine.2HCl treatment measured 30 mins post histamine challenge by titration method; assay type: functional, organism-based; conditions: Canis lupus familiaris
[18] = Drug uptake in Sprague-Dawley rat stomach at 0.2 mg/kg, iv administered as cassette dose after 1 hr by LC-MS/MS analysis; assay type: ADME, organism-based; conditions: read-out: Drug uptake; how it was run: as §1
[19] = Drug uptake in Sprague-Dawley rat stomach at 0.2 mg/kg, iv administered as cassette dose after 10 mins by LC-MS/MS analysis; assay type: ADME, organism-based; conditions: read-out: Drug uptake; how it was run: as §1
[20] = test system: Rattus norvegicus; experiment: Inhibition of histamine-induced acid secretion in po dosed rat assessed as increase in pH of gastric perfusate pretreated for 1 hr followed by pylorus ligation and histamine.2HCl treatment measured after 3 hrs by glass electrode method; assay type: functional, organism-based
[21] = AUC in Sprague-Dawley rat plasma at 0.2 mg/kg, iv administered as cassette dose by LC-MS/MS analysis; assay type: ADME, organism-based; how it was run: as §1
[22] = test system: Canis familiaris; experiment: Inhibition of histamine-induced acid secretion in dog heidenhain pouch at 1 mg/kg, po treated 1 day after and 1 to 48 hrs before histamine.2HCl treatment measured up to 24 hrs post dose by titration method; assay type: functional, organism-based; conditions: Canis lupus familiaris
How it was run: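 Heidenhain pouch dogs dosed orally at 1 mg/kg, with histamine-stimulated acid secretion followed over time, up to 24 h after dosing. Mean ± SE from three or four dogs.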

[23] = test system: Rattus norvegicus; experiment: Inhibition of histamine-induced acid secretion in Jcl:Sprague-Dawley rat assessed as increase in pH of gastric perfusate at 1 mg/kg, iv pretreated for 3 mins after pylorus ligation followed by histamine.2HCl treatment measured after 3 hrs by glass electrode method; assay type: functional, organism-based
[24] = Plasma concentration in Sprague-Dawley rat at 0.2 mg/kg, iv administered as cassette dose after 4 hrs by LC-MS/MS analysis; assay type: ADME, organism-based; how it was run: as §1

Sequence of CYP3A4 (P08684 whole entry): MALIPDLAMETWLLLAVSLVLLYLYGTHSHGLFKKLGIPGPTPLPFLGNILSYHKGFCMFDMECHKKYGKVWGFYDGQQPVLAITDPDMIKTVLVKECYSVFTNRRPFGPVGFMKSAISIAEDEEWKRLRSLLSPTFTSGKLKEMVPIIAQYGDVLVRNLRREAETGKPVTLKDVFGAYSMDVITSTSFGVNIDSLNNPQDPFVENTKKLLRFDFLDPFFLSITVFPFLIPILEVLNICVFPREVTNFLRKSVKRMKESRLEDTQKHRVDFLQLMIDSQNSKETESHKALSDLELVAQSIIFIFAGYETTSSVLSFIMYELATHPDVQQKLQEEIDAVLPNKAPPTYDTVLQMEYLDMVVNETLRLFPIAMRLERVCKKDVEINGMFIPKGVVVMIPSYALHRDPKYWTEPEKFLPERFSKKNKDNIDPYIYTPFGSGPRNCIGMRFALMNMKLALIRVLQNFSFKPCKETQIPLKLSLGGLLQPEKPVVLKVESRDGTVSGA
Sequence of hERG (KCNH2) (Q12809 whole entry): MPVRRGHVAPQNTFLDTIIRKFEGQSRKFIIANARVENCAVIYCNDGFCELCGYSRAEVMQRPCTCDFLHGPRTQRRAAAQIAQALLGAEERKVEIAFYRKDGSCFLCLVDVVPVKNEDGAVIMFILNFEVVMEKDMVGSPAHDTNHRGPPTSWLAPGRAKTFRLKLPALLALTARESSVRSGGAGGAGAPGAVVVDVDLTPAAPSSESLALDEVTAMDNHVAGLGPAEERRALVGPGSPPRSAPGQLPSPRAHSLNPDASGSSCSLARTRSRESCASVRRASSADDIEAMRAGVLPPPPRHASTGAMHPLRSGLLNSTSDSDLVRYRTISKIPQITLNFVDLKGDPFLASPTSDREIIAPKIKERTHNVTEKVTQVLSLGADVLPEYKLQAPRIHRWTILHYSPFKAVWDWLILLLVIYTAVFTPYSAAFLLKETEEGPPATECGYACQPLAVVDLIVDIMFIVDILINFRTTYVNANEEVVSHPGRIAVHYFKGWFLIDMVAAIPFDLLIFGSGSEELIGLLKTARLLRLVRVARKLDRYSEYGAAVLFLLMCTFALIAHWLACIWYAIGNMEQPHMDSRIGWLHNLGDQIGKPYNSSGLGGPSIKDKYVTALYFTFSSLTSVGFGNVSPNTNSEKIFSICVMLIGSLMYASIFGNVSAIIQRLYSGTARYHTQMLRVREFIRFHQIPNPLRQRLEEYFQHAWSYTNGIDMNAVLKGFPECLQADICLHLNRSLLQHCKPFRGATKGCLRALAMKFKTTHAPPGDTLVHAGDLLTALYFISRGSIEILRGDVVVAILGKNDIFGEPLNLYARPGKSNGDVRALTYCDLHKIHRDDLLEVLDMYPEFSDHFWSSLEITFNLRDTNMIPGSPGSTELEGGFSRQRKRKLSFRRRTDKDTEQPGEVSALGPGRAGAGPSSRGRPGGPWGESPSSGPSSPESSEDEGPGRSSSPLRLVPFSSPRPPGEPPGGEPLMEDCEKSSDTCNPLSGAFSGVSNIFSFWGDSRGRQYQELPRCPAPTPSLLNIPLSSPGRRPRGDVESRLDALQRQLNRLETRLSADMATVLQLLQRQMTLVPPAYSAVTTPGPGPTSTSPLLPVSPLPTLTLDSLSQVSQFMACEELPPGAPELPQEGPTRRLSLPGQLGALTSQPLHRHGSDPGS

concentration at 1 h [2] [ng/mL]	concentration at 10 min [5] [ng/mL]	AUC [6] [ng·h/g]	inhibition at 0.25 h, 10 µM [7] [%]	concentration at 24 h [9] [ng/g]	logD [12]	concentration at 4 h [15] [ng/g]	IC50 [16] [nM]	concentration at 1 h [18] [ng/g]	concentration at 10 min [19] [ng/g]	AUC [21] [ng·h/mL]	Compound	inhibition at 10 µM [1] [%]	pH [4]	inhibition in vivo at 1 mg/kg [8] [%]	viability at 24 h, 100 µM [10] [%]	inhibition [13]	inhibition [17]	inhibition [23]	other results
8.1	39.4	10378	4.3	28.9	0.48	682	73	927	947	35	CNCc1cn(S(=O)(=O)c2cc(C)ccn2)c(-c2cccnc2F)c1F	45.1	6	92	85.5	inactive	Active		inhibition (INH) [3]: Not Active; pKa [11]: 8.73; Stability [14]: Stable; inhibition [20]: Dose-dependent effect; inhibition [22]: Active
10.8	40.1	18284	-1.2	219	0.62	1180	180	1120	672	41	CNCc1cn(S(=O)(=O)c2ccc(C)nc2)c(-c2cccnc2F)c1F	24.8		97	76.7	inactive		Active	
8	25.3	4806	30.1		0.48	300	210	577	507	32	CNCc1cn(S(=O)(=O)c2cccnc2C)c(-c2cccnc2F)c1F	14.8		92	97.4				concentration at 4 h [24]: 0.3 ng/mL
7.9	36	5757	7.7	2.1	0.44	337	97	809	617	33	CNCc1cn(S(=O)(=O)c2ccccn2)c(-c2cccnc2F)c1F	9	5	95	94.8	inactive	Active		
8.3	43	6599	27	38.3	0.83	425	200	606	330	38	CNCc1cn(S(=O)(=O)c2cncc(F)c2)c(-c2cccnc2F)c1F	22.7	>5	99	88.9	inactive			
14.9	43.5	14434	55.8	47.9	1.03	971	150	1260	773	50	CNCc1cn(S(=O)(=O)c2cccc(OC)n2)c(-c2cccnc2F)c1F	82.3		98	69.8			Active	
